The values below come from ChEMBL document CHEMBL3286182, “4-aminoquinolone piperidine amides: noncovalent inhibitors of DprE1 with long residence time and potent antimycobacterial activity” (J Med Chem, 2014).

The subject of assay [1] is Mycobacterium tuberculosis. In words: Antimycobacterial activity against Mycobacterium tuberculosis H37Rv after 5 days by standard microdilution method. It counts as functional. The conditions noted are these: 120 h.
Assay [2] can be described thus: Inhibition of Mycobacterium smegmatis recombinant DprE1 using farnesylphosphoryl-beta-D-ribofuranose as substrate assessed as conversion of amplex red to resorufin after 30 mins. More on the design: species or system Mycolicibacterium smegmatis. The method in brief:
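Msm DprE1 (thioredoxin-6His fusion of Msm Rv3790) at 75 nM, preincubated 30 min with 10 μM FAD. Buffer: 50 mM glycylglycine pH 8.5, 200 mM potassium glutamate, 0.002% Brij-35, 2% DMSO, 25 °C. Started with 300 μM farnesylphosphoryl-β-D-ribofuranose, 0.01 mg/mL HRP and 50 μM Amplex Red.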

Assay [3] concerns Mycobacterium tuberculosis. In words: Antimycobacterial activity against Mycobacterium tuberculosis H37Rv under hypoxic condition after 6 days by resazurin assay. It counts as functional.
For assay [4], the system named is Staphylococcus aureus. Description: Antimicrobial activity against Staphylococcus aureus ARC517 at 100 uM. Format: functional, organism-based. The method in brief:
(§1)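 Nonmycobacterial panel of Candida albicans, Gram-negative and Gram-positive pathogens.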

Assay [5] relates to Streptococcus pneumoniae. In words: Antimicrobial activity against Streptococcus pneumoniae ARC548 at 100 uM. Format: functional, organism-based. The method in brief:
as §1

The test system of assay [6] is Haemophilus influenzae. In words: Antimicrobial activity against Haemophilus influenzae ARC446 at 100 uM. Format: functional, organism-based. The method in brief:
as §1

The subject of assay [7] is Haemophilus influenzae. Description: Antimicrobial activity against Haemophilus influenzae ARC158 at 100 uM. It counts as functional, organism-based. The method in brief: as §1
Assay [8] has as its system Escherichia coli. In words: Antimicrobial activity against Escherichia coli ARC523 at 100 uM. Format: functional, organism-based. In a few lines: as §1
Assay [9] concerns Escherichia coli. In words: Antimicrobial activity against Escherichia coli ARC524 at 100 uM. It counts as functional, organism-based. The method in brief: as §1
Assay [10] deals with Pseudomonas aeruginosa. In words: Antimicrobial activity against Pseudomonas aeruginosa ARC545 at 100 uM. It counts as functional, organism-based. In a few lines: as §1
The subject of assay [11] is Pseudomonas aeruginosa. Description: Antimicrobial activity against Pseudomonas aeruginosa ARC546 at 100 uM. Format: functional, organism-based. In a few lines: as §1
The subject of assay [12] is Klebsiella pneumoniae. Description: Antimicrobial activity against Klebsiella pneumoniae ARC1865 at 100 uM. It counts as functional, organism-based. The method in brief: as §1
Assay [13] deals with Mycolicibacterium smegmatis. In words: Antimicrobial activity against Mycobacterium smegmatis ATCC 607 at 100 uM. Format: functional, organism-based.
Assay [14] concerns Mycolicibacterium smegmatis. In words: Antimicrobial activity against Mycobacterium smegmatis mc2155 at 100 uM. It counts as functional, organism-based. The conditions noted are these: str. MC2 155.
Assay [15] deals with Candida albicans. Description: Antimicrobial activity against Candida albicans ARC527 at 100 uM. Format: functional, organism-based. The method in brief: as §1

In brackets after ≈: the same amount, converted by molar mass. Activity calls are given as the source filed them. The rule behind the calls is not given here. Where only a bound is given, the exact number is not on record here.

Compound `Cc1onc(C(=O)N2[C@@H]3CC[C@H]2C[C@@H](Nc2cc(=O)[nH]c4cc(F)c(F)cc24)C3)c1C` gave an MIC in assay [1] of 0.06 µM (≈ 0.0257 µg/mL). Besides, the IC50 in [2] is 7 nM.
In assay [1], `Cn1ncc(C(=O)N2[C@@H]3CC[C@H]2C[C@@H](Nc2cc(-c4ccccc4)[nH]c(=O)c2)C3)c1Cl` showed an MIC of 1.6 µM (≈ 0.701 µg/mL). Moreover, the IC50 in assay [2] was found to be 53 nM.
In [1], `Cn1ncc(C(=O)N2CCC(Nc3n[nH]c4ccc(F)cc34)CC2)c1Cl` displayed an MIC of more than 100 µM. The 50% inhibitory concentration (IC50) in [2] was found to be 113 nM.
Consider `Cn1ncc(C(=O)N2[C@@H]3CC[C@H]2C[C@H](Nc2cc(=O)[nH]c4ccc(F)cc24)C3)c1Cl`, for which the minimal inhibitory concentration (MIC) in [1] was more than 200 µM. For the same compound, the IC50 in [2] came out at 43000 nM.
Consider `Cn1ncc(C(=O)N2CCC(Nc3cc(=O)[nH]c4ccc(F)cc34)CC2)c1C(F)(F)F`, for which 6.2 µM (≈ 2.71 µg/mL) was the least that counted as inhibitory in [1] (MIC). The result in assay [3], in assay [4], in [5], in assay [6], in assay [7] and in assay [8] was inactive. The outcome in assay [9], in assay [10], in assay [11], in [12], in assay [13] and in [14] was inactive. For the same compound, the result in assay [15] was inactive. In assay [2], the IC50 came out at 21 nM.
Consider `Cn1ncc(C(=O)N2CCC(Nc3cc(-c4ccccc4)[nH]c(=O)c3)CC2)c1Cl`, for which, in assay [1], the minimal inhibitory concentration (MIC) worked out at 50 µM (≈ 20.6 µg/mL). Further, in assay [2], the concentration for half-maximal inhibition (IC50) amounted to 3000 nM.
With `Cn1ncc(C(=O)N2CCC(Oc3cc(=O)[nH]c4ccccc34)CC2)c1Cl`, the minimal inhibitory concentration (MIC) in assay [1] was found to be 50 µM (≈ 19.3 µg/mL). The outcome in [3], in [4], in assay [5], in [6], in assay [7] and in assay [8] was inactive. For the same compound, the result in assay [9], in assay [10], in [11], in assay [12], in assay [13] and in assay [14] was inactive. In addition, the outcome in assay [15] was inactive. Also, the concentration for half-maximal inhibition (IC50) in assay [2] was 8000 nM.
Consider `CCn1c(=O)cc(NC2CCN(C(=O)c3cnn(C)c3Cl)CC2)c2ccccc21`, for which the MIC in assay [1] was more than 100 µM. The result in [3], in assay [4], in [5], in assay [6], in [7] and in assay [8] was inactive. Moreover, the outcome in assay [9], in assay [10], in [11], in assay [12], in assay [13] and in assay [14] was inactive. For the same compound, the outcome in assay [15] was inactive. The IC50 in [2] was more than 100000 nM.
As to `Cc1onc(C(=O)N2CCC(Nc3cc(=O)[nH]c4ccc(F)cc34)CC2)c1C`, in [1], the MIC came to 6.2 µM (≈ 2.38 µg/mL). For the same compound, the outcome in assay [3], in assay [4], in assay [5], in assay [6], in [7] and in assay [8] was inactive. Besides, the result in [9], in [10], in assay [11], in [12], in assay [13] and in assay [14] was inactive. Further, the outcome in [15] was inactive. Also, in [2], the IC50 is less than 6 nM.
`CCn1ncc(C(=O)N2CCC(Nc3cc(=O)[nH]c4ccc(F)cc34)CC2)c1Cl`: in assay [1], the MIC was 12.5 µM (≈ 5.22 µg/mL). For the same compound, the result in [3], in [4], in [5], in [6], in [7] and in assay [8] was inactive. For the same compound, the outcome in assay [9], in [10], in assay [11], in assay [12], in assay [13] and in assay [14] was inactive. Also, the result in assay [15] was inactive. The half-maximal inhibitory concentration (IC50) in assay [2] came to 45 nM.
In turn, `Cc1onc(C(=O)N2CCC(Nc3cc(=O)[nH]c4cc(F)c(F)cc34)CC2)c1C` returned an MIC in assay [1] of 0.2 µM (≈ 0.0805 µg/mL). Also, the result in assay [3], in [4], in assay [5], in [6], in assay [7] and in assay [8] was inactive. The outcome in assay [9], in assay [10], in assay [11], in [12], in assay [13] and in assay [14] was inactive. Moreover, in assay [15], the result was inactive. The IC50 in [2] turned out to be 18 nM.
In [1], `CC(C)n1ncc(C(=O)N2CCC(Nc3cc(=O)[nH]c4ccccc34)CC2)c1Cl` showed an MIC of 100 µM (≈ 41.4 µg/mL). Further, the outcome in [3], in assay [4], in [5], in [6], in assay [7] and in [8] was inactive. In addition, the outcome in assay [9], in assay [10], in assay [11], in [12], in assay [13] and in assay [14] was inactive. Also, the result in assay [15] was inactive. Moreover, the concentration for half-maximal inhibition (IC50) in assay [2] turned out to be 7000 nM.
In [1], `Cn1ncc(C(=O)N2CC(Nc3cc(=O)[nH]c4ccccc34)C2)c1Cl` gave an MIC of 50 µM (≈ 17.9 µg/mL). Moreover, in [2], the half-inhibitory concentration (IC50) came out at 1800 nM.
In [1], `C[C@H]1C[C@H](Nc2cc(=O)[nH]c3ccccc23)CCN1C(=O)c1cnn(C)c1Cl` returned an MIC of 12.5 µM (≈ 5 µg/mL). Besides, the IC50 in assay [2] is 26 nM.
In turn, `Cn1ncc(C(=O)N2CCC(Nc3cc(=O)n(C)c4cc(F)c(F)cc34)CC2)c1Cl` yielded a minimal inhibitory concentration (MIC) in assay [1] of 3.1 µM (≈ 1.35 µg/mL). Besides, the outcome in [3], in assay [4], in assay [5], in assay [6], in assay [7] and in assay [8] was inactive. The outcome in [9], in assay [10], in assay [11], in assay [12], in [13] and in assay [14] was inactive. Besides, in assay [15], the result was inactive. Moreover, the IC50 in [2] was 20 nM.
Take `Cn1ncc(C(=O)N2[C@@H]3CC[C@H]2C[C@@H](Nc2cc(=O)[nH]c4cc(F)c(F)cc24)C3)c1Cl`: the lowest concentration to inhibit growth in assay [1] (MIC) was 0.06 µM (≈ 0.0269 µg/mL). For the same compound, in assay [2], the 50% inhibitory concentration (IC50) was determined as 9 nM.
Compound `Cn1ncc(C(=O)N2CCC(Nc3cc(=O)[nH]c4c(F)c(F)ccc34)CC2)c1Cl` came in with an MIC in assay [1] of 1.6 µM (≈ 0.675 µg/mL). Also, the outcome in assay [3], in assay [4], in assay [5], in assay [6], in assay [7] and in assay [8] was inactive. Further, the result in assay [9], in [10], in assay [11], in assay [12], in [13] and in [14] was inactive. Besides, the result in [15] was inactive. In addition, in assay [2], the IC50 amounted to 9 nM.
`Cn1ncc(C(=O)N2CCC(Nc3cc(=O)[nH]c4ccccc34)C2)c1Cl` (stereo not drawn) registered a minimal inhibitory concentration (MIC) in [1] of more than 200 µM. In addition, the concentration for half-maximal inhibition (IC50) in assay [2] stood at 4700 nM.
In turn, `C[C@H]1C[C@@H](Nc2cc(=O)[nH]c3ccccc23)CCN1C(=O)c1cnn(C)c1Cl` returned a minimum inhibitory concentration (MIC) in [1] of more than 200 µM. For the same compound, the IC50 in assay [2] is more than 10000 nM.
In assay [1], `COc1cc(NC2CCN(C(=O)c3cnn(C)c3Cl)CC2)c2ccccc2n1` had an MIC of more than 200 µM. For the same compound, in assay [2], the 50% inhibitory concentration (IC50) was found to be 78000 nM.
For the compound `Cn1ncc(C(=O)N2CCC(Nc3cnnc4ccccc34)CC2)c1Cl`, the MIC in assay [1] was more than 200 µM. In assay [2], the half-inhibitory concentration (IC50) is more than 10000 nM.
Turning to `Cn1ncc(C(=O)N2[C@@H]3CC[C@H]2C[C@@H](Nc2cc(=O)n(C)c4cc(F)c(F)cc24)C3)c1Cl`, the lowest concentration to inhibit growth in assay [1] (MIC) was 0.12 µM (≈ 0.0554 µg/mL). For the same compound, the IC50 in assay [2] was 8 nM.
In assay [1], `Cn1ncc(C(=O)N2[C@@H]3CC[C@H]2C[C@@H](Nc2cc(=O)n(C)c4ccc(F)cc24)C3)c1Cl` had an MIC of 0.25 µM (≈ 0.111 µg/mL). For the same compound, the IC50 in assay [2] was 12 nM.
